The test system of experiment [1] is MDA-MB-231. The experiment can be described thus: Antiproliferative activity in human JUND-knockdown MDA-MB-231 cells assessed as stronger tumor sphere formation at 1 uM by tumor sphere assay. It counts as functional, cell-based.
In experiment [2] the test system is BT-549. Nature of the experiment: Effect on induction of RPS6KA2 transcription in human BT-549 cells assessed as JunD protein expression at 1 uM for 24 hrs by Western blot analysis. It counts as functional, cell-based. In general terms: Immunoblotting shows a protein as a band on a membrane.
The subject of experiment [3] is BT-549. The experiment can be described thus: Effect on human BRD4-knockdown BT-549 assessed as decreased luciferase activity at 1 uM for 6 hrs by Luciferase reporter assay. Type of experiment: functional, cell-based.
Experiment [4] deals with BT-549. Nature of the experiment: Antiproliferative activity in human BT-549 cells assessed as cell growth in the presence of gefitinib at 1 uM by CellTiter-Glo luminescent cell viability assay. Type of experiment: functional, cell-based. The method in brief: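 BLBC cells seeded at 3000/well, adhered overnight, then exposed to JQ1 (1 μM) with or without an EGFR inhibitor (1 μM) for 48 h; control and RPS6KA2-shRNA clones tested. Viability by CellTiter-Glo luminescence, background-subtracted and normalized to DMSO-treated control; triplicates, mean ± SD, one-way ANOVA against JQ1 alone.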
Background: Cellular ATP, detected with luciferase, serves as a proxy for viable cell number.

Experiment [5] relates to MDA-MB-231. Nature of the experiment: Effect on human MDA-MB-231 cells assessed as EGFR protein expression at 1 uM by Western blot analysis. It counts as functional, cell-based.
Experiment [6] concerns MDA-MB-231. The experiment can be described thus: Antitumor activity against human MDA-MB-231 cells xenografted in BALB/c nude mouse model assessed as reduction of tumor weight in the presence of osimertinib at 35 mg/kg/day, sc administered every 2 days for 30 days. Type of experiment: functional, organism-based. The note with it: time 30.0 day. The gist of the method:
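MDA-MB-231 xenografts used 1 × 10^6 cells injected subcutaneously into female BALB/c nude mice (4–6 weeks). Animals were split into four groups (n = 7) at ~100 mm3: vehicle, osimertinib 10 mg/kg, 35 mg/kg agent, or the combination, each given every 2 days. Volume was measured by calliper as length × width²/2; tumours were weighed at end.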
(In xenograft studies the graft and the host belong to different species.)

Experiment [7] deals with MDA-MB-231. The experiment can be described thus: Induction of apoptosis in human MDA-MB-231 cells over expressing RSK3 assessed as late apoptotic cells at 1 uM by Annexin V-FITC flow cytometric analysis (reference value: 1.45%). Type of experiment: functional. The method in brief: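 Stable clones (vector, RSK3-overexpressing or RPS6KA2-knockdown) treated ± JQ1 1 μM. Cells washed twice in PBS, resuspended at 1 × 10^6 cells/ml in binding buffer, stained with Annexin V-FITC and propidium iodide for 10 min at room temperature in the dark, then read by flow cytometry. Three independent experiments; one-way ANOVA.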

Calls of active or inactive are those of the source. The rule behind the calls is not given here.

Turning to `Cc1sc2c(c1C)C(c1ccc(Cl)cc1)=N[C@@H](CC(=O)OC(C)(C)C)c1nnc(C)n1-2`, the outcome in the experiment on MDA-MB-231 [1], in the experiment on BT-549 [2], in the experiment on BT-549 [3], in the experiment on BT-549 [4], in the experiment with MDA-MB-231 [5] and with MDA-MB-231 [6] was Active. Also, the Activity with MDA-MB-231 [7] is on record as 2.9%.

The record behind these values is ChEMBL document CHEMBL5674889, “Enhanced JunD/RSK3 signalling due to loss of BRD4/FOXD3/miR-548d-3p axis determines BET inhibition resistance” (2020).
